Test results: ChEMBL document CHEMBL1147142, “Novel 3-O-glycosyl-3-demethylthiocolchicines as ligands for glycine and gamma-aminobutyric acid receptors” (J Med Chem, 2007)

How the values were obtained:
Type in all cases: cell membranes, Membrane
[1] = Displacement of [3H]strychnine from glycine receptor in rat spinal cord synaptosomal membranes
How it was run: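 Rat spinal cord synaptosomal membranes (stored at -80 °C, used within 2 weeks; 0.2-0.4 mg protein per 1.2 mL) incubated 10 min at 4 °C with 2 nM [3H]strychnine plus increasing concentrations of competitor in 50 mM sodium-potassium phosphate, pH 7.1. Rapid glass-fiber filtration, 0.15 M NaCl rinse. Nonspecific binding with 0.1 mM unlabeled strychnine. Triplicate points; IC50 from mean of three independent curves.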

[2] = Displacement of [3H]muscimol from GABAA receptor in Sprague-Dawley rat spinal cord brainstem membranes
[3] = Displacement of [3H]muscimol from GABAA receptor in Sprague-Dawley rat cerebral cortex membranes

Row | Compound | IC50 [1] [µM] | IC50 [2] [µM] | IC50 [3] [µM]
1 | O=C1C[C@@H]2OCC=C3CN4CC[C@]56c7ccccc7N1[C@H]5[C@H]2[C@H]3C[C@H]46 [STRYCHNINE] | 0.014 |  | 
2 | COc1c(O[C@@H]2O[C@H](CO)[C@@H](O)[C@H](O)[C@H]2O)cc2c(c1OC)-c1ccc(SC)c(=O)cc1[C@@H](NC(C)=O)CC2 [THIOCOLCHICOSIDE] | 1.5 | 1.9 | 3.4
3 | COc1c(O[C@@H]2O[C@H](C)[C@@H](O)[C@H](O)[C@H]2O)cc2c(c1OC)-c1ccc(SC)c(=O)cc1[C@@H](NC(C)=O)CC2 | 1.9 | 3.5 | 6.2
4 | COc1c(O[C@@H]2O[C@H](CN=[N+]=[N-])[C@@H](O)[C@H](O)[C@H]2O)cc2c(c1OC)-c1ccc(SC)c(=O)cc1[C@@H](NC(C)=O)CC2 | 4.3 | 8.2 | 7.8

Now from value to compound:

Row | IC50 [1] [µM] | IC50 [2] [µM] | IC50 [3] [µM] | Compound
5 | 15.8 |  |  | NCC(=O)O [GLYCINE]
6 | > 100 | 8 | 17.3 | COc1c(O[C@@H]2O[C@H](CI)[C@@H](O)[C@H](O)[C@H]2O)cc2c(c1OC)-c1ccc(SC)c(=O)cc1[C@@H](NC(C)=O)CC2
7 | 1.3 | 2 | 3.8 | COc1c(O[C@@H]2O[C@H](CF)[C@@H](O)[C@H](O)[C@H]2O)cc2c(c1OC)-c1ccc(SC)c(=O)cc1[C@@H](NC(C)=O)CC2
